Active and inactive are the calls of the source. The calls are words filed in the database; no cut-off is given here.
How the values were obtained:
[1] = molecular target: T1, Protein kinase C (PKC) (Homo sapiens) (UniProt O94806+P41743+P17252+P05129+Q05655+P05771+Q05513+Q02156+P24723+Q15139+Q04759); test: Activation of PKC in human ACH-2 cells infected with latent HIV-1 assessed as reversal of HIV-1 latency by measuring increase in p24 antigen level at 1 to 10000 nM incubated for 48 hrs by chemiluminescent enzyme immunoassay; type: cell-based; details: ACH-2 cell line, filed as activator, dose 1-10000 nM
How it was run: (§1)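 ACH-2 or U1 cells (5 × 10^5 cells/ml) incubated 48 h with graded drug concentrations. Supernatant p24 antigen measured by automated chemiluminescent immunoassay. EC50 calculated taking the maximum response with excess PMA as 100%. Means ± S.D. of three independent experiments.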

[2] = molecular target: T1, Protein kinase C (PKC) (Homo sapiens); test: Activation of PKC in human U1 cells infected with latent HIV-1 assessed as reversal of HIV-1 latency by measuring increase in p24 antigen level at 1 to 10000 nM incubated for 48 hrs by chemiluminescent enzyme immunoassay; type: cell-based; details: filed as activator, dose 1-10000 nM; how it was run: as §1
Protein kinase C (PKC) [3] = test: Activation of PKC in human J-Lat 6.3 cells infected with latent HIV-1 assessed as reversal of HIV-1 latency by measuring increase of GFP-positive cells at 1 to 10000 nM incubated for 24 hrs by flow cytometry; type: cell-based
How it was run: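 J-Lat 10.6 or J-Lat 6.3 cells (5 × 10^5 cells/ml) incubated 24 h with graded drug concentrations; % GFP-positive cells determined by flow cytometry. Means ± S.D. of three independent experiments.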

[4] = molecular target: T1, Protein kinase C (PKC) (Homo sapiens); test: (§2) Activation of PKC in human U1 cells infected with latent HIV-1 assessed as reversal of HIV-1 latency by measuring increase in p24 antigen level incubated for 48 hrs by chemiluminescent enzyme immunoassay; type: cell-based; details: filed as activator
Protein kinase C (PKC) [5] = test: as §2; type: cell-based
[6] = Toxicity in human A3.01 cells assessed as reduction in cell viability after 48 hrs by WST8 assay; type: cell-based
How it was run: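 Parental, uninfected lines (A3.01 for ACH-2, U937 for U1) at 5 × 10^5 cells/ml cultured with or without drug. Viable cells read at 48 h (day 2) and expressed as % of untreated control. CC50 taken as the concentration lowering viability by 50%.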

[7] = molecular target: T1, Protein kinase C (PKC) (Homo sapiens); test: Activation of PKC in human J-Lat 10.6 cells infected with latent HIV-1 assessed as reversal of HIV-1 latency by measuring increase of GFP-positive cells at 100 to 400 nM in presence of 10 nM Panobinostat incubated for 24 hrs by flow cytometry; type: cell-based; details: filed as activator, dose 100-400 nM
[8] = molecular target: T1, Protein kinase C (PKC) (Homo sapiens); test: Activation of PKC in human J-Lat 10.6 cells infected with latent HIV-1 assessed as reversal of HIV-1 latency by measuring increase of GFP-positive cells at 400 nM incubated for 24 hrs by flow cytometry; type: cell-based; details: filed as activator
[9] = molecular target: T1, Protein kinase C (PKC) (Homo sapiens); test: Synergistic activation of PKC in CD4+ T-cells purified from HIV-infected patient assessed as increase in transcription of HIV mRNA at 5 uM incubated for 24 hrs by qRT-PCR method; type: cell-based; details: CD4+ T cell, filed as activator
How it was run: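 CD4+ T-cells purified from PBMC of patients on cART for at least 5 years with plasma viral load <20 copies/ml. Cells plated at 2.5 × 10^6 cells/ml and treated 24 h, alone or with 1 μm JQ1. Intracellular HIV RNA measured by qRT-PCR against a plasmid standard curve, normalised per ng input RNA, relative to untreated cells. Synergy assessed by Bliss independence model.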

U1 [10] = test: Induction of apoptosis in human U1 cells at 1 uM incubated for 48 hrs by propidium iodide/annexin-V staining based flow cytometry; type: functional
[11] = molecular target: T1, Protein kinase C (PKC) (Homo sapiens); test: Activation of PKC in CCL19-induced human CD4+ T-cells infected with latent HIV-1 assessed as reversal of HIV-1 latency by measuring increase in p24 antigen level at 1 uM incubated for 48 hrs by chemiluminescent enzyme immunoassay; type: cell-based; details: CD4+ T cell, filed as activator
[12] = Toxicity in human CD4+ T-cells assessed as increase in ratio of CD25+ cells incubated for 24 hrs by flow cytometry; type: cell-based; details: cd4+ t cell
How it was run: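 Primary CD4+ T-cells from healthy donors treated with drug for 24 h. Cells stained with anti-CD25 and anti-CD69 antibodies (plus CD3, CD4, HLA-DR) for 30 min on ice, then marker-positive proportions quantified by flow cytometry.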

[13] = Toxicity in human CD4+ T-cells assessed as elevation of supernatant cytokine concentrations of IL-5 incubated for 24 hrs by bead-based immunoassay; details: cd4+ t cell
How it was run: (§3)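 Purified CD4+ T-cells from healthy donors treated 24 h with 1 μm drug, 1 μm JQ1, or the combination. IL-2, IL-5, IL-6, IL-13, TNFα and IFN-γ in supernatants measured by flow-cytometry bead-based Th1/Th2 immunoassay. Run in duplicate.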

[14] = Toxicity in human CD4+ T-cells assessed as elevation of supernatant cytokine concentrations of TNFalpha incubated for 24 hrs by bead-based immunoassay; details: cd4+ t cell; how it was run: as §3
[15] = Toxicity in human CD4+ T-cells assessed as elevation of supernatant cytokine concentrations of IFNgamma incubated for 24 hrs by bead-based immunoassay; details: cd4+ t cell; how it was run: as §3
[16] = Toxicity in human CD4+ T-cells assessed as elevation of supernatant cytokine concentrations of IL-2 incubated for 24 hrs in presence of JQ1 by bead-based immunoassay; details: cd4+ t cell; how it was run: as §3
[17] = Toxicity in human CD4+ T-cells assessed as elevation of supernatant cytokine concentrations of IL-5 incubated for 24 hrs in presence of JQ1 by bead-based immunoassay; details: cd4+ t cell; how it was run: as §3
[18] = Toxicity in human CD4+ T-cells assessed as elevation of supernatant cytokine concentrations of IL-13 incubated for 24 hrs in presence of JQ1 by bead-based immunoassay; details: cd4+ t cell; how it was run: as §3
[19] = Toxicity in human CD4+ T-cells assessed as elevation of supernatant cytokine concentrations of TNFalpha incubated for 24 hrs in presence of JQ1 by bead-based immunoassay; details: cd4+ t cell; how it was run: as §3
[20] = Toxicity in human CD4+ T-cells assessed as elevation of supernatant cytokine concentrations of IFNgamma incubated for 24 hrs in presence of JQ1 by bead-based immunoassay; details: cd4+ t cell; how it was run: as §3
U1 [21] = test: Induction of apoptosis in human U1 cells at 1 uM incubated for 48 hrs by propidium iodide/annexin-V staining based flow cytometry (reference value: 3.16%); type: functional
J-Lat 6.3 [22] = test: Induction of apoptosis in human J-Lat 6.3 cells assessed as caspase-3 activation at 1 uM incubated for 24 hrs by flow cytometry; type: functional
How it was run: (§4)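 Cells fixed in 1% paraformaldehyde, permeabilized, stained 30 min on ice with anti-active caspase-3 mAb, and analysed by flow cytometry. Three independent experiments.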

U-937 = test: Induction of apoptosis in human U-937 cells assessed as caspase-3 activation at 1 uM incubated for 24 hrs by flow cytometry; type: functional; how it was run: as §4
Jurkat = test: Induction of apoptosis in human Jurkat cells assessed as caspase-3 activation at 1 uM incubated for 24 hrs by flow cytometry; type: functional; how it was run: as §4
U1 [23] = test: Induction of apoptosis in human U1 cells assessed as caspase-3 activation at 1 uM incubated for 24 hrs by flow cytometry (reference value: 1.86%); type: functional; how it was run: as §4
J-Lat 6.3 [24] = test: Induction of apoptosis in human J-Lat 6.3 cells assessed as caspase-3 activation at 1 uM incubated for 24 hrs by flow cytometry (reference value: 2.43%); type: functional; how it was run: as §4

## CCCCCCCCCCc1ccc2c(c1)N(C)[C@@H](C(C)C)C(=O)N[C@H](CO)C2
[1]
  Activity: Active
[2]
  Activity: Active
Protein kinase C (PKC) [3]
  EC50: 6.3 µM
[4]
  Activity: Dose-Dependent Effect
Protein kinase C (PKC) [5]
  EC50: 0.034 µM
[6]
  CC50 at 48 h: 21.1 µM
[7]
  Activity: Active
[8]
  Activity: 42.2%
[9]
  fold change (FC): 1.4
U1 [10]
  Activity: 28.4%
[11]
  Activity: Active
[12]
  Activity: Non-Toxic
[13]
  Activity: Toxic
[14]
  Activity: Toxic
[15]
  Activity: Toxic
[16]
  Activity: Non-Toxic
[17]
  Activity: Non-Toxic
[18]
  Activity: Non-Toxic
[19]
  Activity: Non-Toxic
[20]
  Activity: Non-Toxic
U1 [21]
  Activity: 28.4%
J-Lat 6.3 [22]
  Activity: 12.2%
U-937
  Activity: 0.5%
Jurkat
  Activity: 2.63%
U1 [23]
  Activity: 7.7%
J-Lat 6.3 [24]
  Activity: 21.9%

Reference: ChEMBL document CHEMBL5674882, “Benzolactam-related compounds promote apoptosis of HIV-infected human cells via protein kinase C-induced HIV latency reversal” (J Biol Chem, 2019)
